Reference: paper PMC10871333 (bioRxiv, 2024)
Values joined by “and” are separate entries in the source; they are usually repeats but may differ in a detail not shown here. Identical values can stand only once.

Legend:
[1] = system: DNA (2.5kbp, 4kbp, 10kbp); experiment: Phase separation of HP1α with DNA of different length; type: physicochemical
Summary of the method: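 HP1α was 0.22um-filtered, buffer-exchanged and mixed with dsDNA to 20uM HP1α (12.5–20μM tested) and nanomolar DNA. Buffer was 70mM KCl, 20mM HEPES, 1mM DTT, pH 7.5, in a 7ul reaction at 23°C on Pluronic F-127–treated slides. Imaging used wide-field DIC with a ×40 air objective at t=0 and 60 min.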

[2] = molecular target: T1, HP1α-DNA condensates (Homo sapiens, UniProt P45973); experiment: FRAP of Alexa-488 labeled HP1α in HP1α-DNA condensates; type: physicochemical; details: for FRAP dynamics of HP1α, in words: HP1α-DNA condensates, all three DNA lengths, no histone peptide
Summary of the method: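 Alexa-488 maleimide-labeled HP1α (~1%) mixed with unlabeled protein to 20uM in 70mM KCl, 20mM HEPES, 1mM DTT, pH 7.4. DNA 40nM (2.5kbp) to 9nM (10kbp), with or without H3K9me3 peptide up to 42μM, at 23°C. A 0.5–1um area bleached on a spinning-disc confocal. Recovery was fitted to an exponential to give mobile fraction (I0) and half-time ln(2)/β.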

[3] = molecular target: T1, HP1α-DNA condensates; experiment: Microrheology; type: physicochemical
Summary of the method: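 HP1α at 20 μM with 40nM 2.5kbp, 20nM 4kbp or 9nM 10kbp DNA, with or without 10 or 42μM H3K9me3 peptide. 200nm carboxylated fluorescent beads were embedded and tracked on a spinning-disc confocal (x63/1.4NA oil) at 200ms interval, 1000 frames, 10–50ms exposure, 23°C ± 2°C. Beads near boundaries were avoided. 2D MSD was time- and ensemble-averaged, and α was taken as the log-log slope versus lag time.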

[4] = system: HP1α; details: ref [27]; cited from earlier work
[5] = 70mM KCl, 20mM HEPES, 1mM DTT, pH 7.5
[6] = with HP1α 12.5μM-20μM, 70mM KCl, 20mM HEPES, 1mM DTT, pH 7.5

T1 sequence (P45973 whole entry): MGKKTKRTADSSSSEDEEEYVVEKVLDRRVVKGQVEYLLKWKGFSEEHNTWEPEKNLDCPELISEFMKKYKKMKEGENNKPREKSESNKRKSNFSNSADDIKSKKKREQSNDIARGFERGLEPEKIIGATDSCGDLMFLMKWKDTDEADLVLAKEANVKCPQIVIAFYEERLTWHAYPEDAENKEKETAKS

## HP1α: Recombinantly expressed and purified HP1α (MW = 22kDa) from Biomatik Corporation
[1]; 20μM HP1α, DIC 40x
  morphology with 4kbp DNA (9nM or 15nM) at t=0min and t=60min: spherical condensates can be seen
[1]; 20μM HP1α, t=0min and t=60min, DIC 40x
  morphology change with 10kbp DNA (9nM or 15nM) over 1hour: changes in the morphology (from asymmetric to spherical)
[1]; [5]
  assembly morphology with 10kbp DNA: assemblies with an asymmetric morphology were initially observed before transitioning to spherical droplets
  droplet morphology with 2.5kbp and 4kbp DNA: spherical droplets appeared instantaneously
  time of transition from asymmetric to spherical droplets with 10kbp DNA: ≤ 1 h
[1]; same HP1α concentration, 70mM KCl, 20mM HEPES, 1mM DTT, pH 7.5
  solubility / phase behavior of HP1α in the absence of DNA: remains soluble
[1]; three DNA lengths (2500, 4000, 10000 bp) at nanomolar concentrations, 70mM KCl, 20mM HEPES, 1mM DTT, pH 7.5, 23°C, DIC 40x
  phase separation with DNA: undergoes phase separation
[1]; [6]
  DNA concentration inducing phase separation, 2500 bp DNA: 30 nM
  DNA concentration inducing phase separation, 10000 bp DNA: 9 nM
[2]
  FRAP dynamics of HP1α, in words: remain dynamic
[2]; listed as HP1a
  FRAP dynamics of HP1α, in words: rapid recovery
[3]; 20 μM HP1α and 9nM 10kbp DNA, no peptide, 200nm beads, 200ms interval, 23°C
  average diffusive exponent α, 10kbp DNA condensates: 0.58±0.05
[3]; 20 μM HP1α and 20nM 4kbp DNA, no peptide, 200nm beads, 200ms interval, 23°C
  average diffusive exponent α, 4kbp DNA condensates: 0.72±0.02
[3]; 20 μM HP1α and 40nM 2.5kbp DNA, no peptide, 200nm beads, 200ms interval, 23°C
  diffusive exponent α, 2.5kbp DNA condensates: 0.85±0.06 and ~ 0.85±0.06

## unmodified H3: unmodified human N-terminal histone H3 tail (residues 1–22), purchased from Bachem
[4]
  binding of HP1α chromodomain to histone H3 mark: does not bind

## H3K9me3: human N-terminal histone H3 tail (residues 1–22) with trimethylated lysine 9, purchased from Bachem [reference compound]
[2]; H3K9me3 peptide 10μM, Alexa488-HP1α, 2.5kbp DNA condensates, FRAP
  mobile fraction of HP1α in condensates with peptide, 10μM peptide: ~ 100%
[4]
  binding of HP1α chromodomain to histone H3 mark: recognizes and binds specifically
[3]; 2.5kb DNA condensates
  decrease in α with H3K9me3 compared with lengthening the DNA to 10kbp: more pronounced

## H3K4me3: human N-terminal histone H3 tail (residues 1–22) with trimethylation of lysine 4, purchased from Bachem
[4]
  binding of HP1α chromodomain to histone H3 mark: does not bind
